The nature of series [1]: Cmax in Sprague-Dawley rat systemic circulation at 5 mg/kg, po or 0.5 mg/kg, iv measured up to 24 hrs by HPLC-MS/MS analysis. It is filed as ADME, organism-based. Details: dose 5 mg/kg, time <=24. The gist of the method: (§1)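 Rat dosing in PEG300:20% Solutol/PBS (10:25:65). IV into a jugular cannula at 0.5 mg/kg (1 mg/kg for some analogues), 1 mL/kg. PO by gavage at 5 mg/kg from a 0.5 mg/mL solution. Blood drawn via jugular cannula at 5 min (IV only), 15 min, 0.5, 1, 2, 4, 7 and 24 h. Plasma analysed by HPLC-MS/MS. Parameters from noncompartmental analysis.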

Series [2] is described as follows: Aqueous solubility of the compound at pH 6.8. The series is classed as physicochemical. The settings on record: buffer. Put shortly: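 Thermodynamic (equilibrium) solubility. 10 mM DMSO stock dried down, then pH 6.8 phosphate buffer added to a target of 1 mM. Shaken at 1350 rpm at ambient temperature for 16–24 h. Supernatant centrifuged twice, diluted 200-fold and quantified by RapidFire-MS/MS against a 4-point calibration curve.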

The nature of series [3]: Half life in Sprague-Dawley rat at 5 mg/kg, po or 0.5 mg/kg, iv measured up to 24 hrs by HPLC-MS/MS analysis. It is filed as ADME, organism-based. The settings on record: in vivo. The gist of the method:
as §1

Series [4] can be described thus: Clearance in Sprague-Dawley rat liver microsomes measured up to 30 mins in presence of NADPH by HPLC-MS/MS analysis. The settings on record: read-out: CLH. The series is classed as ADME, Microsome.
Series [5] can be described thus: Volume of distribution at steady state in Sprague-Dawley rat at 5 mg/kg, po or 0.5 mg/kg, iv measured up to 24 hrs by HPLC-MS/MS analysis. The series is classed as ADME, organism-based. The settings on record: in vivo, read-out: Vdss. The gist of the method:
as §1

Series [6] is described as follows: 1-Octanol/phosphate buffered-saline distribution coefficient, logD of compound at pH 7.4 measured after 4 hrs by LC-MS analysis. It is filed as physicochemical. Put shortly: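 PBS pH 7.4 and 1-octanol, each pre-saturated with the other. 10 mM DMSO stock, dispensed with an internal reference compound in triplicate and dried. Residue shaken in octanol plus buffer for at least 4 h, then centrifuged to separate phases. Both phases quantified by LC-MS/MS. Log D taken from the phase peak-area ratio, normalised to internal standard.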

Series [7] in a line: Clearance in Sprague-Dawley rat at 5 mg/kg, po or 0.5 mg/kg, iv measured up to 24 hrs by HPLC-MS/MS analysis. It is filed as ADME, organism-based. The settings on record: in vivo. The gist of the method: as §1
Series [8] is described as follows: Clearance in human liver microsomes measured up to 30 mins in presence of NADPH by HPLC-MS/MS analysis. It is filed as ADME, Microsome. The settings on record: read-out: CLH. The gist of the method: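 Human liver microsomes at 1.25 mg/mL protein in phosphate buffer pH 7.4. Test article at 10 μM, shaken at 37 °C. Reaction started with 2 mM NADPH/4 mM MgCl₂. Aliquots taken at 0, 5, 15 and 30 min and quenched with acetonitrile containing glibenclamide. Parent remaining measured by LC-MS/MS. Elimination rate constant converted to in vitro clearance.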
In general terms: Liver microsomes are a subcellular fraction often used to study metabolism.

A short description of series [9]: Oral bioavailability in Sprague-Dawley rat at 5 mg/kg measured up to 24 hrs by HPLC-MS/MS analysis. The series is classed as ADME, organism-based. The settings on record: in vivo. Put shortly:
as §1

A short description of series [10]: AUC in Sprague-Dawley rat systemic circulation at 5 mg/kg, po or 0.5 mg/kg, iv measured up to 24 hrs by HPLC-MS/MS analysis. The series is classed as ADME, organism-based. Details: dose 5 mg/kg, time <=24. Put shortly:
as §1

Series [11] can be described thus: Apparent permeability across apical to basolateral membrane in MDCKII-LE cells measured after 120 mins by RapidFire-MS analysis. The series is classed as ADME, cell-based, Canis lupus familiaris. The settings on record: dog, MDCK. The gist of the method: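 MDCK-LE (low efflux) cells seeded at about 265,000 cells/cm² on Transwells and cultured 4 days. Apical-to-basal transport run in triplicate at 10 μM in HBSS/10 mM HEPES pH 7.4 with 0.02% BSA, 120 min at 37 °C without shaking. Bestatin used as integrity marker. Donor and acceptor quantified by MS against glyburide internal standard. Papp and % recovery calculated.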

In brackets after ≈: the same amount, converted by molar mass. Positions of bridges follow the written chain, without caps; N, C: chain ends. Non-standard residues stand in square brackets, D forms with d. Residues, ends and D or L forms follow the SMILES beside them. NMeF = CN[C@@H](Cc1ccccc1)C(=O)O; NMeNle = CCCC[C@H](NC)C(=O)O; Nle = CCCC[C@H](N)C(=O)O A value given as a limit tells only on which side of the number the result lay.

On to `CCCC[C@@H]1NC(=O)[C@H](Cc2ccccc2)N(C)C(=O)CSC[C@H](C(=O)NC)N(C)C(=O)[C@H](CCCC)NC(=O)[C@H](CCCC)N(C)C(=O)C2CCCN2C1=O` (stereo not given in full), for which the Cmax (in general, the peak of the concentration-time curve) in series [1] is 152 nM. Further, the concentration in solution in [2] (solubility) was 216 µM (≈ 173 µg/mL). For the same molecule, in [3], the half-life (as a rule, the time in which the quantity being followed falls by half) was 18 min. Further, the microsomal CLint in series [4] and in series [8] was not below 350 µL/min/mg each time. In series [5], the Vd came to 1.3 L/kg. In addition, the logD (commonly the decadic logarithm of the distribution of all forms, ionised or not, between an organic phase and buffer at a given pH) at 4 h in series [6] stood at 3.6. In [7], this molecule gave a clearance of 72 mL/min/kg. Further, the bioavailability (as a rule, the share of a dose that reaches the circulation, judged against a reference dose that is usually intravenous) in series [9] stood at 6%. Also, the AUC (commonly concentration integrated over time) at 24 h in [10] is 0.092 µM·h. Besides, the Papp A→B (usually how fast a substance crosses the layer from the apical side) at 2 h in series [11] is 6.3 ×10⁻⁶ cm/s.

Consider `CCCC[C@@H]1NC(=O)[C@H](CCCC)NC(=O)[C@H](CCCC)N(C)C(=O)[C@@H]2CCCN2C(=O)[C@H](CCCC)N(C)C(=O)[C@H](Cc2ccccc2)NC(=O)CSC[C@@H](C(=O)NC)NC1=O` ({CH2CO}-F[NMeNle]P[NMeNle][Nle][Nle]C-NHMe; thioether N-7), for which, in series [1], the highest level (Cmax) was 18 nM. Further, in series [2], the concentration in solution (solubility) came to 9 µM (≈ 8.09 µg/mL). For the same molecule, the half-life in series [3] was 42 min. The microsomal CLint in series [4] and in [8] was not below 480 µL/min/mg in each case. For the same molecule, in series [5], the Vd came out at 4.4 L/kg. The same molecule had a logD at 4 h in [6] of 4.7. The clearance in [7] worked out at 106 mL/min/kg. In series [9], this molecule gave a bioavailability of 1%. This molecule registered an AUC at 24 h in series [10] of 0.01 µM·h. In [11], the Papp A→B at 2 h stood at 0.8 ×10⁻⁶ cm/s.

Molecule `CCCC[C@@H]1NC(=O)C2CCCN2C(=O)[C@H](CCCC)NC(=O)[C@H](Cc2ccccc2)NC(=O)CSC[C@H](C(=O)NC)NC(=O)[C@H](CCCC)NC1=O` (stereo not given in full) displayed a Cmax in series [1] of 1.7 nM. The concentration in solution in series [2] (solubility) was 200 µM (≈ 152 µg/mL). Also, the half-life in series [3] was 12 min. The microsomal CLint in series [4] and in [8] was not below 350 µL/min/mg throughout. In addition, the Vd in [5] is 2 L/kg. In series [6], this molecule showed a logD at 4 h of 3.1. In series [7], this molecule yielded a clearance of 222 mL/min/kg. The bioavailability in [9] was less than 1%. This molecule also showed an AUC at 24 h in [10] of 0.0006 µM·h. The Papp A→B at 2 h in series [11] is 0.6 ×10⁻⁶ cm/s.

As to `CCCC[C@@H]1NC(=O)[C@H](CCCC)N(C)C(=O)[C@@H]2CCCN2C(=O)[C@H](CCCC)N(C)C(=O)[C@H](Cc2ccccc2)NC(=O)CSC[C@@H](C(=O)NC)NC(=O)[C@H](CCCC)N(C)C1=O` ({CH2CO}-F[NMeNle]P[NMeNle][Nle][NMeNle]C-NHMe; thioether N-7), the peak level in [1] (Cmax) was 868 nM. Besides, in series [2], the solubility – broadly, the dissolved amount per volume that the medium holds – turned out to be 9 µM (≈ 8.22 µg/mL). The same molecule had a half-life in [3] of 36 min. Moreover, the microsomal CLint in series [4] and in series [8] was not below 480 µL/min/mg throughout. In addition, in series [5], the Vd was 1.2 L/kg. In series [6], the logD at 4 h was determined as 4.8. This molecule came in with a clearance in series [7] of 35 mL/min/kg. The molecule further had a bioavailability in [9] of 86%. The molecule further showed an AUC at 24 h in series [10] of 2.13 µM·h. For the same molecule, in series [11], the Papp A→B at 2 h was 6.4 ×10⁻⁶ cm/s.

In series [1], `CCCC[C@@H]1NC(=O)[C@H](Cc2ccccc2)N(C)C(=O)[C@@H]2CCCN2C(=O)[C@H](CCCC)N(C)C(=O)[C@H](Cc2ccccc2)NC(=O)CSC[C@@H](C(=O)NC)NC(=O)[C@H](CCCC)N(C)C1=O` ({CH2CO}-F[NMeNle]P[NMeF][Nle][NMeNle]C-NHMe; thioether N-7) showed a Cmax of 1950 nM. The same molecule registered a solubility in [2] of 9 µM (≈ 8.53 µg/mL). In series [3], this molecule gave a half-life of 90 min. Moreover, the microsomal CLint in [4] and in [8] was not below 480 µL/min/mg throughout. Further, the Vd in series [5] is 1.1 L/kg. The same molecule yielded a logD at 4 h in series [6] of 4.9. The molecule further yielded a clearance in series [7] of 19 mL/min/kg. In series [9], this molecule registered a bioavailability of 84%. The molecule further yielded an AUC at 24 h in series [10] of 1.31 µM·h. In addition, the Papp A→B at 2 h in [11] is 2.3 ×10⁻⁶ cm/s.

(Values after ChEMBL document CHEMBL4808165, “Design of Thioether Cyclic Peptide Scaffolds with Passive Permeability and Oral Exposure” (J Med Chem, 2021).)
